Results as given in ChEMBL document CHEMBL1287754, “28-nor-oleanane-type triterpene saponins from Camellia japonica and their inhibitory activity on LPS-induced NO production in macrophage RAW264.7 cells” (Bioorg Med Chem Lett, 2010).
pIC50: −log10 of the molar value.

Key:
RAW264.7 [1] = experiment: Antiinflammatory activity in mouse RAW264.7 cells assessed as inhibition of LPS-induced nitric oxide production after 24 hrs by Griess reaction; format: functional, cell-based; conditions: RAW264.7, 24 h
In short: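 LPS-stimulated RAW264.7 macrophages; nitrite, the stable NO metabolite, quantified by Griess reaction in harvested culture medium. IC50 is the molar concentration giving 50% inhibition of NO production relative to vehicle control.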

RAW264.7 [2] = experiment: Cytotoxicity against mouse RAW264.7 cells assessed as cell viability at 50 uM after 24 hrs by MTT assay; format: cell-based; conditions: raw264.7, 24 h
RAW264.7 [3] = experiment: Cytotoxicity against LPS-stimulated mouse RAW264.7 cells assessed as cell viability at 50 uM after 24 hrs by MTT assay; format: cell-based; conditions: raw264.7, 24 h

pIC50 (RAW264.7 [1])	SMILES	Activity (RAW264.7 [2])	Activity (RAW264.7 [3])
7.66	CC1CCN=C(N)S1 (centres undefined)	–	–
5.02	CC1(C)CC[C@]2(O)C(=O)C[C@]3(C)C(=CC[C@@H]4[C@@]5(C)CC[C@H](O[C@@H]6O[C@H](C(=O)O)[C@@H](O)[C@H](O[C@@H]7O[C@H](CO)[C@H](O)[C@H](O)[C@H]7O[C@@H]7O[C@H](CO)[C@@H](O)[C@H](O)[C@H]7O)[C@H]6O[C@H]6O[C@@H](CO)[C@@H](O)[C@@H](O)[C@@H]6O)C(C)(C)C5CC[C@]43C)[C@@H]2C1 (some centres undefined) [CAMELLIOSIDE A]	Non-toxic	Non-toxic
4.74	CC1(C)CC[C@]2(O)C(=O)C[C@]3(C)C(=CC[C@@H]4[C@@]5(C)CC[C@H](O[C@@H]6O[C@H](C(=O)O)[C@@H](O)[C@H](O[C@@H]7O[C@H](CO)[C@H](O)[C@H](O)[C@H]7O[C@@H]7OC[C@@H](O)[C@H](O)[C@H]7O)[C@H]6O[C@H]6O[C@@H](CO)[C@@H](O)[C@@H](O)[C@@H]6O)C(C)(C)C5CC[C@]43C)[C@@H]2C1 (some centres undefined) [CAMELLIOSIDE E]	Non-toxic	Non-toxic
4.94	CC(=O)O[C@H]1[C@@H](O)[C@H](O)[C@@H](O[C@H]2[C@H](O[C@H]3CC[C@@]4(C)C(CC[C@]5(C)[C@@H]4CC=C4[C@@H]6CC(C)(C)CC[C@]6(O)C(=O)C[C@]45C)C3(C)C)O[C@H](C(=O)O)[C@@H](O)[C@@H]2O[C@@H]2O[C@H](CO)[C@H](O)[C@H](O)[C@H]2O[C@@H]2OC[C@@H](O)[C@H](O)[C@H]2O)O[C@H]1CO (some centres undefined) [CAMELLIOSIDE F]	Non-toxic	Non-toxic
5.29	COC(=O)[C@H]1O[C@@H](O[C@H]2CC[C@@]3(C)C(CC[C@]4(C)[C@@H]3CC=C3[C@@H]5CC(C)(C)CC[C@]5(O)C(=O)C[C@]34C)C2(C)C)[C@H](O[C@H]2O[C@@H](CO)[C@@H](O)[C@@H](O)[C@@H]2O)[C@@H](O[C@@H]2O[C@H](CO)[C@H](O)[C@H](O)[C@H]2O[C@@H]2OC[C@@H](O)[C@H](O)[C@H]2O)[C@@H]1O (some centres undefined) [CAMELLIOSIDE G]	Non-toxic	Non-toxic
4.80	COC(=O)[C@H]1O[C@@H](O[C@H]2CC[C@@]3(C)C(CC[C@]4(C)[C@@H]3CC=C3C5=C(CCC(C)(C)C5)C(=O)C[C@]34C)C2(C)C)[C@H](O[C@H]2O[C@@H](CO)[C@@H](O)[C@@H](O)[C@@H]2O)[C@@H](O[C@@H]2O[C@H](CO)[C@H](O)[C@H](O)[C@H]2O[C@@H]2OC[C@@H](O)[C@H](O)[C@H]2O)[C@@H]1O (some centres undefined) [CAMELLIOSIDE H]	Non-toxic	Non-toxic
5.30	CC(=O)O[C@H]1[C@@H](O)[C@H](O)[C@@H](O[C@H]2[C@H](O[C@H]3CC[C@@]4(C)C(CC[C@]5(C)[C@@H]4CC=C4[C@@H]6CC(C)(C)CC[C@]6(O)C(=O)C[C@]45C)C3(C)C)O[C@H](C(=O)O)[C@@H](O)[C@@H]2O[C@@H]2O[C@H](CO)[C@H](O)[C@H](O)[C@H]2O[C@@H]2O[C@H](CO)[C@@H](O)[C@H](O)[C@H]2O)O[C@H]1CO (some centres undefined) [CAMELLIOSIDE]	Non-toxic	Non-toxic
